{
  "source": "paper PMC8865373",
  "about": "(Biochemistry, 2021)",
  "key": {"[1]": {"target": "T1, TAZ2 domain of CBP (residues 1764–1855) (Mus musculus, UniProt P45481)", "T1 sequence (P45481 1764-1855)": "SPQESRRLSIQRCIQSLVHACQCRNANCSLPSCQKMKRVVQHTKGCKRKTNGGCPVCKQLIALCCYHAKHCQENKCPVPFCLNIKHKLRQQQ", "assay": "Fluorescence anisotropy competition with Alexa594-labeled E7", "format": "binding", "details": "ratio of fluorescence anisotropy competition KDs", "in_short": "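Tracer: Alexa Fluor 594-labelled E7(1–51) C24A/A50C (dye at position 50), 20 nM, in 20 mM Tris, 50 mM NaCl, 1 mM DTT, pH 7.0. It was pre-bound to 0.8 μM TAZ2 (>90% saturation). Unlabelled E7 peptides were titrated in and the anisotropy decrease read at 590/617 nm. Apparent KD came from a competition fit using the tracer KD from direct TAZ2 titration.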"}, "[2]": {"target": "TAZ2", "details": "doubly-phosphorylated peptide; fluorescence anisotropy and NMR spectroscopy; cited from earlier work"}},
  "note": "Where a SMILES comes first, the peptide text is derived from it. Where no end group is shown, it is not given here. [ ]: non-standard residue; d: D form. pS = N[C@@H](COP(=O)(O)O)C(=O)O",
  "data": [
    {"compound": "CC(C)C[C@H](NC(=O)[C@H](CCC(N)=O)NC(=O)[C@H](CCC(=O)O)NC(=O)[C@H](Cc1ccc(O)cc1)NC(=O)[C@H](CS)NC(=O)[C@H](Cc1ccc(O)cc1)NC(=O)[C@H](CC(C)C)NC(=O)[C@H](CC(=O)O)NC(=O)[C@@H](NC(=O)[C@@H](NC(=O)[C@@H](N)CCC(=O)O)[C@@H](C)O)[C@@H](C)O)C(=O)N[C@@H](CC(N)=O)C(=O)N[C@@H](CC(=O)O)C(=O)N[C@@H](CO)C(=O)N[C@@H](CO)C(=O)N[C@@H](CCC(=O)O)C(=O)N[C@@H](CCC(=O)O)C(=O)N[C@@H](CCC(=O)O)C(=O)N[C@@H](CC(=O)O)C(=O)N[C@@H](CCC(=O)O)C(=O)O", "note": "[CR2(18–37)] (H-ETTDLYCYEQLNDSSEEEDE-OH)", "values": [
      {"measurement": "KD of CR2 relative to the preceding CR1 motif (stronger)", "setting": "[1]", "value": "seven-fold"}
    ]},
    {"compound": "ppE7(1–51): doubly-phosphorylated (S31, S32) HPV16 E7(1–51) peptide (MHGDTPTLHEYMLDLQPETTDLYCYEQLND[pS][pS]EEEDEIDGPAGQAEPDRAH)", "values": [
      {"measurement": "binding affinity for TAZ2", "setting": "[2]", "value": "low nanomolar range"}
    ]}
  ]
}
